ChEMBL document CHEMBL5236609, “Optimization of 1,2,4-Triazole-3-thiones toward Broad-Spectrum Metallo-β-lactamase Inhibitors Showing Potent Synergistic Activity on VIM- and NDM-1-Producing Clinical Isolates” (J Med Chem, 2022)
The source made the active and inactive calls. No cut-off for these calls is given here.

tested on: not listed separately; test: Inhibition of bacterial IMP-1 (unknown origin) expressed in Escherichia coli EXPRESS BL21(DE3) assessed as inhibition constant by measuring rate of substrate hydrolysis by UV-visible spectrophotometry; parameters: species or system Bacteria
Procedure, shortened: (§1)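 Reporter-substrate assay with purified MBL (1–70 nM final) in 50 mM HEPES pH 7.5 at 30 °C. […] Inhibitor 0.5–1000 μM final. Ki derived from the v0/vi vs [I] slope assuming competitive inhibition, or from a Dixon plot. Ki given when inhibition >70%, otherwise % inhibition at 100 μM. Triplicate.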

SMILES | Ki
Cc1[nH]cnc1CN(Cc1c[nH]cn1)[C@@H](CCCn1c(-c2ccccc2)n[nH]c1=S)C(=O)O | 4500 nM
O=C(O)[C@H](CCCn1c(-c2ccc3ccccc3c2)n[nH]c1=S)N(Cc1c[nH]cn1)Cc1c[nH]cn1 | 4700 nM
O=C(O)[C@H](CCn1c(-c2ccccc2)n[nH]c1=S)N(Cc1c[nH]cn1)Cc1c[nH]cn1 | 6200 nM

tested on: not listed separately; test: Binding affinity to Zn(II) assessed as change in enthalpy by isothermal calorimetric assay

SMILES | deltaH
O=C(O)[C@H](CCCn1c(-c2ccccc2)n[nH]c1=S)N(Cc1c[nH]cn1)Cc1c[nH]cn1 | 5 kcal/mol
O=C(O)[C@H](CCCn1c(-c2ccccc2)n[nH]c1=S)N(Cc1ccccn1)Cc1ccccn1 | 6 kcal/mol

target: T1, Protein deacetylase HDAC6 (Homo sapiens) (UniProt Q9UBN7); test: Inhibition of recombinant human His-tagged HDAC6 expressed in baculovirus expression system using fluorogenic peptide substrate measured after 45 mins at 100 uM relative to control
T1 sequence (whole entry): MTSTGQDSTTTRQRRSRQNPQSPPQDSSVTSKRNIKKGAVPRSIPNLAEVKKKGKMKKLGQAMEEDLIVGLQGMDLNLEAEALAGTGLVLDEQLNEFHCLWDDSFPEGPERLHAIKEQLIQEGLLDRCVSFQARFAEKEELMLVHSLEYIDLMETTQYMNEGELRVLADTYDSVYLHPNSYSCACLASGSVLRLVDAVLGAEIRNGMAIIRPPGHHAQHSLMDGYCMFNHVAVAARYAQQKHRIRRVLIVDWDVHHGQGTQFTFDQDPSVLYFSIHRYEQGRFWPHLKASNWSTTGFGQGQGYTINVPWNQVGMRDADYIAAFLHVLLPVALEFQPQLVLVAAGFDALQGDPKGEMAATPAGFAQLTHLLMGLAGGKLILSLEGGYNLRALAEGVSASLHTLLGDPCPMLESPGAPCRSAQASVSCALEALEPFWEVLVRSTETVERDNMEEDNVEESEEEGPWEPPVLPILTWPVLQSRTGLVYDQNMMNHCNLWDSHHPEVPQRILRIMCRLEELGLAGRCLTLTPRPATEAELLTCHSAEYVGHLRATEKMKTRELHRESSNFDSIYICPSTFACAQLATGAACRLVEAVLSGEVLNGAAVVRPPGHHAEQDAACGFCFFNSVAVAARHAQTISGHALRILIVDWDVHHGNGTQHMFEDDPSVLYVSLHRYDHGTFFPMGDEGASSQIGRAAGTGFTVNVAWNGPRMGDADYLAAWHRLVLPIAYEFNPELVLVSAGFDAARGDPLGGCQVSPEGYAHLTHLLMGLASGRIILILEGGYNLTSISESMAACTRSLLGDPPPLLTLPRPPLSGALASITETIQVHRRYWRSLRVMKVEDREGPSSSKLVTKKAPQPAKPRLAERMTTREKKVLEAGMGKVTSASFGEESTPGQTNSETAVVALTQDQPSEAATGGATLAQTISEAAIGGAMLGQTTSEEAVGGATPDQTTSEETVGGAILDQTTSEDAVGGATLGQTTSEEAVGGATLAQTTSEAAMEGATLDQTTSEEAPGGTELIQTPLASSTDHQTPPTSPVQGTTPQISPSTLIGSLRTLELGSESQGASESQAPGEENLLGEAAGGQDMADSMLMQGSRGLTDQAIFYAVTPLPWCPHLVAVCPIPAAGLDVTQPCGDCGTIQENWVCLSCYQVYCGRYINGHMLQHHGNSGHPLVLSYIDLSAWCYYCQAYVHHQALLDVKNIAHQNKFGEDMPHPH
Procedure, shortened: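 Human HDAC6 fluorimetric kit with Fluor de Lys substrate; panobinostat as control inhibitor. Percent inhibition at 100 μM, one experiment in duplicate.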

SMILES | inhibition
Cc1[nH]cnc1CN(Cc1c[nH]cn1)[C@@H](CCCn1c(-c2ccccc2)n[nH]c1=S)C(=O)O | < 100%
O=C(O)[C@H](CCCn1c(-c2ccc3ccccc3c2)n[nH]c1=S)N(Cc1c[nH]cn1)Cc1c[nH]cn1 | < 100%
O=C(O)[C@H](CCCn1c(-c2ccccc2)n[nH]c1=S)N(Cc1c[nH]cn1)Cc1c[nH]cn1 | < 100%
O=C(O)[C@H](CCn1c(-c2ccccc2)n[nH]c1=S)N(Cc1c[nH]cn1)Cc1c[nH]cn1 | < 100%
O=C(O)[C@H](CCCn1c(-c2ccccc2)n[nH]c1=S)N(Cc1ccccn1)Cc1ccccn1 | < 100%

target: T2, Aminopeptidase N (Sus scrofa) (UniProt P15145); test: Inhibition of porcine APN using fluorogenic substrate H-Leu-AMC measured for 1 h rat 100 uM relative to control
T2 sequence (whole entry): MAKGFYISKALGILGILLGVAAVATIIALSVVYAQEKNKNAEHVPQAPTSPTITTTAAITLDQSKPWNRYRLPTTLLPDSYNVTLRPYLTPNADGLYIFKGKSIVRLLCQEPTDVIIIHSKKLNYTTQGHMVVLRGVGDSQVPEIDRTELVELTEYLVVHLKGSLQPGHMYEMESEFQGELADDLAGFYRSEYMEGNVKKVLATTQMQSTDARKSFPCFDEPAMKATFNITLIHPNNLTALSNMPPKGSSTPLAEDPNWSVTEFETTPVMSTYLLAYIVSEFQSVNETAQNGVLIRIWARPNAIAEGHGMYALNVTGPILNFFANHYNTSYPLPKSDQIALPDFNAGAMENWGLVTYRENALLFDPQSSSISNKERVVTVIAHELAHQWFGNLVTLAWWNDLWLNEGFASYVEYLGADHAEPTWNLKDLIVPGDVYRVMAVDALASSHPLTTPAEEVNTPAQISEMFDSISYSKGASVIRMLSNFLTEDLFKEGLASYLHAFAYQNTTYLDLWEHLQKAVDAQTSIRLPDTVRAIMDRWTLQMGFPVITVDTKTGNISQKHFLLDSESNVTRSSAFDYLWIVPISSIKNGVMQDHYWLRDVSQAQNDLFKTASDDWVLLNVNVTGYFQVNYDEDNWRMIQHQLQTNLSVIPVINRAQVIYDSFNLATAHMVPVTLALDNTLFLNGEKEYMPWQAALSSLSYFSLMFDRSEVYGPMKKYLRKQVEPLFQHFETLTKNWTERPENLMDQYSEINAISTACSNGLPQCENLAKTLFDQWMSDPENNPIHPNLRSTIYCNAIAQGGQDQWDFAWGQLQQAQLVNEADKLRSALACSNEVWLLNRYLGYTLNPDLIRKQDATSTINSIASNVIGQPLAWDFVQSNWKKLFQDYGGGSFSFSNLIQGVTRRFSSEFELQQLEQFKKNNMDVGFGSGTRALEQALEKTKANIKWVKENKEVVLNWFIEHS

SMILES | inhibition
Cc1[nH]cnc1CN(Cc1c[nH]cn1)[C@@H](CCCn1c(-c2ccccc2)n[nH]c1=S)C(=O)O | 58%
O=C(O)[C@H](CCCn1c(-c2ccccc2)n[nH]c1=S)N(Cc1ccccn1)Cc1ccccn1 | 30%

tested on: not listed separately; test: Metabolic stability in CD-1 mouse microsomes assessed as half life at 37 degC by LC-MS/MS analysis; format: ADME, Microsome
Procedure, shortened: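 Mouse liver microsomes, mixed gender, at 37 °C for 40 min; propranolol control. Reports t1/2, intrinsic clearance and % intact compound remaining at 40 min.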

SMILES | half-life
Cc1[nH]cnc1CN(Cc1c[nH]cn1)[C@@H](CCCn1c(-c2ccccc2)n[nH]c1=S)C(=O)O | > 40 min
O=C(O)[C@H](CCCn1c(-c2ccc3ccccc3c2)n[nH]c1=S)N(Cc1c[nH]cn1)Cc1c[nH]cn1 | > 40 min
O=C(O)[C@H](CCCn1c(-c2ccccc2)n[nH]c1=S)N(Cc1c[nH]cn1)Cc1c[nH]cn1 | > 40 min
O=C(O)[C@H](CCn1c(-c2ccccc2)n[nH]c1=S)N(Cc1c[nH]cn1)Cc1c[nH]cn1 | > 40 min
O=C(O)[C@H](CCCn1c(-c2ccccc2)n[nH]c1=S)N(Cc1ccccn1)Cc1ccccn1 | > 40 min

tested on: not listed separately; test: Inhibition of bacterial VIM-1 (unknown origin) expressed in Escherichia coli EXPRESS BL21(DE3) assessed as inhibition constant by measuring rate of substrate hydrolysis by UV-visible spectrophotometry; parameters: species or system Bacteria; procedure, shortened: as §1

SMILES | Ki
Cc1[nH]cnc1CN(Cc1c[nH]cn1)[C@@H](CCCn1c(-c2ccccc2)n[nH]c1=S)C(=O)O | 380 nM
O=C(O)[C@H](CCCn1c(-c2ccc3ccccc3c2)n[nH]c1=S)N(Cc1c[nH]cn1)Cc1c[nH]cn1 | 520 nM
O=C(O)[C@H](CCCn1c(-c2ccccc2)n[nH]c1=S)N(Cc1c[nH]cn1)Cc1c[nH]cn1 | 150 nM
O=C(O)[C@H](CCn1c(-c2ccccc2)n[nH]c1=S)N(Cc1c[nH]cn1)Cc1c[nH]cn1 | 390 nM
O=C(O)[C@H](CCCn1c(-c2ccccc2)n[nH]c1=S)N(Cc1ccccn1)Cc1ccccn1 | 1700 nM

tested on: Bacteria; test: Inhibition of bacterial VIM-2 (unknown origin) assessed as decrease in Zn(II) content in protein at 50 uM by native MS analysis
Procedure, shortened: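 Purified VIM-2 or NDM-1 was given 2 mM TCEP and 2 equiv ZnCl2, incubated 1 h, and dialysed overnight into 100 mM ammonium acetate pH 7.5. Enzyme at 10 μM was then incubated 5 min with 50 μM compound. Positive-mode nanoESI on an Orbitrap, scanning m/z 1000–4000. Species assigned from deconvoluted masses.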

SMILES | inhibition
O=C(O)[C@H](CCCn1c(-c2ccccc2)n[nH]c1=S)N(Cc1c[nH]cn1)Cc1c[nH]cn1 | Active
O=C(O)[C@H](CCCn1c(-c2ccccc2)n[nH]c1=S)N(Cc1ccccn1)Cc1ccccn1 | Active
